Laboratory results: ChEMBL document CHEMBL1770125, “Amodiaquine analogues containing NO-donor substructures: synthesis and their preliminary evaluation as potential tools in the treatment of cerebral malaria” (Eur J Med Chem, 2011)
Activity calls are given as the source filed them. No cut-off for these calls is given here.

Legend:
Rattus norvegicus [1] = species: Rattus norvegicus; experiment: Vasodilatory activity in pre-contracted Wistar rat aortic rings in presence of 1 uM ODQ; assay type: functional, Aorta
How it was run: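 Endothelium-denuded aortic strips from male Wistar rats (180-200 g) were kept in Krebs-bicarbonate at 37 °C, pH 7.4. ODQ at 1 μM was added 5 min before contraction with 1 μM phenylephrine. Cumulative relaxation curves were recorded isometrically. EC50 is the mean of ≥5 determinations.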

Plasmodium falciparum [2] = experiment: Antiplasmodial activity against chloroquine-sensitive Plasmodium falciparum D10 assessed as inhibition of parasite LDH activity after 72 hrs by spectrophotometry; assay type: functional, organism-based; details: D10, 72 h
How it was run: (§1)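 Asynchronous cultures (1-1.5% parasitemia, 1% final haematocrit) in human A+ RBCs were grown in RPMI 1640 with 1% AlbuMax, hypoxanthine, HEPES and glutamine, at 37 °C under 1% O₂/5% CO₂. IC50 is the mean±SD of ≥3 experiments.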

Rattus norvegicus [3] = species: Rattus norvegicus; experiment: Vasodilatory activity in pre-contracted Wistar rat aortic rings; assay type: functional, Aorta
How it was run: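 Aortic strips, endothelium removed, from male Wistar rats (180-200 g) were held in Krebs-bicarbonate at 37 °C, pH 7.4, gassed with 95% O₂/5% CO₂. After 90 min equilibration they were contracted with 1 μM phenylephrine. Cumulative concentration-response curves were run at plateau, with isometric recording. EC50 is the mean of ≥5 determinations.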

Plasmodium falciparum [4] = experiment: Antiplasmodial activity against chloroquine-resistant Plasmodium falciparum W2 assessed as inhibition of parasite LDH activity after 72 hrs by spectrophotometry; assay type: functional, organism-based; details: W2, 72 h; how it was run: as §1
Plasmodium berghei [5] = experiment: Antiplasmodial activity against Plasmodium berghei ANKA infected in C57BL/6 mouse assessed as reduction in parasitemia at 1.4 mg, ip daily for 5 days measured after 72 hrs relative to control; assay type: functional, organism-based
How it was run: (§2)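 C57BL/6 mice aged 6-8 weeks were infected ip with 1x10⁶ PbA-GFP parasitized red blood cells. Parasitemia, motor behaviour, rectal temperature and weight were checked from day 5. Treatment began at late-stage CM, defined by neurological signs (ataxia, paralysis, poor righting, seizures, roll-over, coma). Doses were 100 μL ip daily for 5 days: 1.4 mg in 20% DMSO/20% PEG400/60% saline, 1.15 mg in saline.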

Plasmodium berghei [6] = experiment: Antiplasmodial activity against Plasmodium berghei ANKA infected in C57BL/6 mouse assessed as reduction in parasitemia at 1.15 mg, ip daily for 5 days measured after 72 hrs relative to control; assay type: functional, organism-based; how it was run: as §2
Plasmodium berghei [7] = experiment: Antiplasmodial activity against Plasmodium berghei ANKA infected in C57BL/6 mouse assessed as reduction in parasitemia at 1.4 mg, ip daily for 5 days measured upto 24 hrs relative to control; assay type: functional; parameters: scale not given: the % may be the effect or the level left; how it was run: as §2
Plasmodium berghei [8] = experiment: Antiplasmodial activity against Plasmodium berghei ANKA infected in C57BL/6 mouse assessed as mouse survival at 1.4 mg, ip daily for 5 days relative to control; assay type: functional; how it was run: as §2
Plasmodium berghei [9] = experiment: Antiplasmodial activity against Plasmodium berghei ANKA infected in C57BL/6 mouse assessed as reduction in parasitemia at 1 mg, ip daily for 5 days measured after 72 hrs relative to control; assay type: functional, organism-based
Plasmodium berghei [10] = experiment: Antiplasmodial activity against Plasmodium berghei ANKA infected in C57BL/6 mouse assessed as reduction in parasitemia at 1 mg, ip daily for 5 days measured upto 24 hrs relative to control; assay type: functional; parameters: scale not given: the % may be the effect or the level left
Plasmodium berghei [11] = experiment: Antiplasmodial activity against Plasmodium berghei ANKA infected in C57BL/6 mouse assessed as mouse survival at 1 mg, ip daily for 5 days relative to control; assay type: functional
Plasmodium berghei [12] = experiment: Antiplasmodial activity against Plasmodium berghei ANKA infected in C57BL/6 mouse assessed as reduction in parasitemia at 1.15 mg, ip daily for 5 days measured upto 24 hrs relative to control; assay type: functional, organism-based; how it was run: as §2
Plasmodium berghei [13] = experiment: Antiplasmodial activity against Plasmodium berghei ANKA infected in C57BL/6 mouse assessed as mouse survival 1.15 mg, ip daily for 5 days relative to control; assay type: functional, organism-based; how it was run: as §2
[14] = Rattus norvegicus, Aorta, read-out: EC50

SMILES | EC50 (Rattus norvegicus [1]; [14]) [nM] | IC50 (Plasmodium falciparum [2]) [nM] | EC50 (Rattus norvegicus [3]; [14]) [nM] | IC50 (Plasmodium falciparum [4]) [nM] | other results
CCN(CCOc1no[n+]([O-])c1-c1ccccc1)Cc1cc(Nc2ccnc3cc(Cl)ccc23)ccc1O | > 10000 | 23 | 1200 | 24 | –
O=[N+]([O-])OCC1CCNCC1 | – | > 5000 | – | > 5000 | –
CCN(CCOc1no[n+]([O-])c1S(=O)(=O)c1ccccc1)Cc1cc(Nc2ccnc3cc(Cl)ccc23)ccc1O.Cl.Cl.Cl | 1000 | 46 | 17 | 152 | Activity (Plasmodium berghei [5]): Active; Activity (Plasmodium berghei [6]): Active; Activity (Plasmodium berghei [7]): 76%; Survival (Plasmodium berghei [8]): 23%; Activity (Plasmodium berghei [9]): Active; Activity (Plasmodium berghei [10]): 72%; Survival (Plasmodium berghei [11]): 8%
O=[N+]([O-])OCCCN1CCN(Cc2cc(Nc3ccnc4cc(Cl)ccc34)ccc2O)CC1 | 3600 | 18 | 79 | 34 | –
CCN(CC)Cc1cc(Nc2ccnc3cc(Cl)ccc23)ccc1O.Cl | – | 12 | – | 16 | EC50 (Rattus norvegicus [1]): Not Active; EC50 (Rattus norvegicus [3]): Not Active; Activity (Plasmodium berghei [9]): Active
CN(C)CCCOc1no[n+]([O-])c1S(=O)(=O)c1ccccc1 | > 10000 | > 5000 | 14300 | > 5000 | –
O=[N+]([O-])OCCCN1CCNCC1 | – | > 5000 | – | > 5000 | –
CCN(CCCCCCO[N+](=O)[O-])Cc1cc(Nc2ccnc3cc(Cl)ccc23)ccc1O | > 30000 | 31 | 450 | 28 | –
CCNCCCCC(CO[N+](=O)[O-])O[N+](=O)[O-] (stereo not given) | – | > 5000 | – | > 5000 | –
CCNCCCCCCO[N+](=O)[O-] | – | > 5000 | – | > 5000 | –
O=[N+]([O-])OCCN1CCNCC1 | – | > 5000 | – | > 5000 | –
CN(C)CCCOc1no[n+]([O-])c1-c1ccccc1 | – | > 5000 | 30 | 4940 | –
O=[N+]([O-])OCCC1CCNCC1 | – | > 5000 | – | > 5000 | –
O=[N+]([O-])OCCCNCc1cc(Nc2ccnc3cc(Cl)ccc23)ccc1O | 11000 | 27 | 420 | 62 | –
CCN(CCCO[N+](=O)[O-])Cc1cc(Nc2ccnc3cc(Cl)ccc23)ccc1O | 3300 | 27 | 450 | 31 | –
O=[N+]([O-])OCCN1CCN(Cc2cc(Nc3ccnc4cc(Cl)ccc34)ccc2O)CC1 | 6500 | 55 | 120 | 138 | –
O=[N+]([O-])OCCC1CCN(Cc2cc(Nc3ccnc4cc(Cl)ccc34)ccc2O)CC1 | > 30000 | 19 | 100 | 25 | –
O=[N+]([O-])OCC1CCN(Cc2cc(Nc3ccnc4cc(Cl)ccc34)ccc2O)CC1 | > 30000 | 19 | 100 | 28 | –
CCN(CCCCC(CO[N+](=O)[O-])O[N+](=O)[O-])Cc1cc(Nc2ccnc3cc(Cl)ccc23)ccc1O (stereo not given) | > 30000 | 38 | 220 | 21 | Activity (Plasmodium berghei [12]): inactive; Survival (Plasmodium berghei [13]): inactive; Activity (Plasmodium berghei [6]): Active; Activity (Plasmodium berghei [9]): Active
